Source: ChEMBL document CHEMBL1141679, “Design, synthesis, biochemical, and biological evaluation of nitrogen-containing trifluoro structural modifications of combretastatin A-4” (Bioorg Med Chem Lett, 2008)
In brackets after ≈: the same amount, converted by molar mass.

What was measured:
[1] = Inhibition of calf brain tubulin polymerization; design: species or system Bos taurus
In short: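 Tubulin was purified from calf brain. Assembly was followed by turbidity at 350 nm. IC50 was obtained by nonlinear regression of the data.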

[2] = system: NCI-H460; test: Cytotoxicity against human NCI-H460 cells after 48 hrs by SRB assay; type: functional; details: NCI-H460, 48 h
In short: (§1)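 Cells were seeded in culture medium with 5% fetal bovine serum and incubated 24 h, then serial dilutions of compound were added. After 48 h, cells were fixed with trichloroacetic acid and stained with sulforhodamine B, and optical density was read on a plate reader. GI50 is the concentration giving a 50% reduction in net protein increase, calculated from optical density.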

[3] = system: DU-145; test: Cytotoxicity against human DU145 cells after 48 hrs by SRB assay; type: functional; details: DU-145, 48 h; in short: as §1

IC50 [1] [nM] | SMILES | GI50 [2] [µg/mL] | GI50 [3] [µg/mL]
4500 | COc1ccc(/C=C\c2cc(F)c(F)c(F)c2)cc1O | 0.2 (≈ 0.714 µM) | 0.04 (≈ 0.143 µM)
– | COc1ccc(/C=C/c2cc(F)c(F)c(F)c2)c(N)c1 | > 5 | > 5
– | COc1ccc(/C=C\c2cc(F)c(F)c(F)c2)c(N)c1 | > 5 | 4.3 (≈ 15.4 µM)
– | COc1ccc(/C=C\c2cc(F)c(F)c(F)c2)c([N+](=O)[O-])c1 | > 5 | > 5
> 40000 | COc1ccc(/C=C\c2cc(F)c(F)c(F)c2)cc1[N+](=O)[O-] | > 5 | > 5
– | COc1ccc(/C=C/c2cc(F)c(F)c(F)c2)c([N+](=O)[O-])c1 | > 5 | > 5
> 40000 | COc1ccc(/C=C/c2cc(F)c(F)c(F)c2)cc1[N+](=O)[O-] | > 5 | > 5
> 40000 | COc1ccc(/C=C/c2cc(F)c(F)c(F)c2)cc1N | > 5 | > 5
2900 | COc1ccc(/C=C\c2cc(F)c(F)c(F)c2)cc1N | 0.11 (≈ 0.394 µM) | 0.072 (≈ 0.258 µM)
– | COc1ccc(/C=C\c2cc(OC)c(OC)c(OC)c2)cc1O [COMBRETASTATIN A4] | 0.0006 (≈ 0.0019 µM) | 0.0008 (≈ 0.00253 µM)

SMILES | IC50 [1] [nM] | GI50 [2] [µg/mL] | GI50 [3] [µg/mL]
COc1ccc(/C=C\c2cc(OC)c(OC)c(OC)c2)c(N)c1 | 1400 | 0.0012 (≈ 0.00381 µM) | 0.0016 (≈ 0.00507 µM)
COc1ccc(/C=C\c2cc(OC)c(OC)c(OC)c2)cc1N | 2600 | 0.00068 (≈ 0.00216 µM) | 0.00096 (≈ 0.00304 µM)
